Assay results collected from several papers.
Compare with care: the assays were run in different laboratories.
Target: Casein kinase I isoform alpha-like (CSNK1A1L, Homo sapiens, UniProt Q8N752)
Residues used in one study (Q8N752 1-337): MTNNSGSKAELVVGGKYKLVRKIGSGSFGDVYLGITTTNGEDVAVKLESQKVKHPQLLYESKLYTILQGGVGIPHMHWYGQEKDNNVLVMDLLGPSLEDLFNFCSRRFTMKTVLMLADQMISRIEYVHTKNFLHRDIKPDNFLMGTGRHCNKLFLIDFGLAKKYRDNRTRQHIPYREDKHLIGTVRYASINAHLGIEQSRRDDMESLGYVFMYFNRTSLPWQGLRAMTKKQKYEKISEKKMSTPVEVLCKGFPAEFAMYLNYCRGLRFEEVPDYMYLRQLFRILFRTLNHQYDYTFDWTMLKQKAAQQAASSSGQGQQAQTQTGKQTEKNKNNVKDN

SMILES	assay	conditions	remaining binding
Cc1nccc(COC(=O)N2C[C@@H]3[C@@H](CNC(=O)c4ccc5[nH]nnc5c4)[C@@H]3C2)n1	cell-free assay, competition with immobilised ligand	1 µM	100%
N[C@@H]1CCN(c2nccc(-c3cnn4ncccc34)n2)C1	binding	1 µM	100%
C=CC(=O)N1CCC(C(=O)NCC(=O)N2CCN(c3nc(-c4cnc(N)nc4C(F)F)nc(N4CCOCC4)n3)CC2)CC1	binding, competition with immobilised ligand	1 µM	100%
COc1ccnn2ncc(-c3ccnc(N(C)C)n3)c12	binding	1 µM	91%
c1cncc(-c2cccc(Nc3nccc(NC4CCCCC4)n3)c2)c1	binding, competition with immobilised ligand	10 µM	92%
Cc1c[nH]c2nccc(Oc3c(F)cc(Nc4cc(Cl)nc(N)n4)cc3F)c12	cell-free assay, competition with immobilised ligand	0.1 µM	89%
COc1ncc2cc3ccccc3nc2c1C#N	cell-free assay, competition with immobilised ligand	5 µM	100%
O=C(Nc1c[nH]nc1C(=O)NC1CCNCC1)c1cc(F)cc(F)c1	binding, competition with immobilised ligand	1 µM	84%
C[C@@H]1CCN(c2nccc(-c3cnn4ncccc34)n2)C1	binding	1 µM	81%
CN(C(=O)c1ccccc1)c1cc(N(C)c2ccc3c(c2)CCc2ccc(C(=O)NCCN4CCOCC4)cc2C3=O)ccc1F	cell-free assay, competition with immobilised ligand	1 µM	100%
O=C(c1ccc(Nc2ncc(Cl)c(-c3cc4ccccc4s3)n2)cc1)N1CCC(N2CCCC2)CC1	binding, competition with immobilised ligand	1 µM	100%
CNC(=O)[C@@H]1CC[C@@H](n2c(-c3ccc4cnccc4c3)nc3ccc(C(=O)NCc4cccc(C(N)=O)c4)cc32)C1	binding, competition with immobilised ligand	1 µM	100%
F[C@@H]1CCN(c2nccc(-c3cnn4ncccc34)n2)C1	binding	1 µM	100%
COc1ccc2c(c1)O[C@H](c1ccc(OC)c(OC)c1)C[C@@H]2NC(=O)C1(c2ccc3c(c2)OC(F)(F)O3)CC1	cell-free assay, competition with immobilised ligand	1 µM	100%
Cc1cnc(Nc2ccc(C(=O)N3CCC(N4CCCC4)CC3)cc2)nc1-c1cc2ccccc2s1	binding, competition with immobilised ligand	1 µM	100%
C[C@H](c1ccnc(Nc2nc3ccc(-c4cc(N(C)C)ncn4)cc3[nH]2)c1)N1CCN(C(=O)CC(F)(F)F)CC1	cell-free assay, competition with immobilised ligand	0.1 µM	94%
O=C(c1ccc(Nc2ncc(Cl)c(-c3ccc(Cl)s3)n2)cc1)N1CCC(N2CCCC2)CC1	binding, competition with immobilised ligand	1 µM	100%
c1cnn2ncc(-c3ccnc(N4CCC45COC5)n3)c2c1	binding	1 µM	68%
CN(C)C(=O)Cn1cc(-c2nc([C@@](C)(c3ccc(-c4cnc(N)nc4)cc3)C3CC3)no2)cn1	cell-free assay, competition with immobilised ligand	1 µM	100%
CC1CCCN1c1nccc(-c2cnn3ncccc23)n1 (stereo not drawn)	binding	1 µM	100%
CCN1CCN(Cc2ccc(C(=O)Nc3ccc(C)c(Oc4ccc5c(c4)CC(=O)N5)c3)cc2C(F)(F)F)CC1	binding, competition with immobilised ligand	1 µM	100%
